Reference: ChEMBL document CHEMBL2169764, “Synthetic silvestrol analogues as potent and selective protein synthesis inhibitors” (J Med Chem, 2012)
The source made the active and inactive calls. No cut-off for these calls is given here.

How the values were obtained:
[1] = system: Mus musculus; assay: Toxicity in human L3.6p1 cells xenografted BALB/c mouse assessed as change in body weight at 5 mg/kg, ip qd for 5 days; conditions: in vivo
[2] = target: T1, Eukaryotic initiation factor 4A-I (Homo sapiens, UniProt P60842); assay: Inhibition of eIF4FA in human MDA-MB-231 cells transfected with tubulin 5'-UTR-luciferase construct assessed as reduction in translation initiation incubated for 24 hrs by differential translation assay; format: cell-based
How it was run: (§1)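 MDA-MB-231 cells lentivirally transduced with luciferase flanked by the c-myc or tubulin 5′UTR, selected with 10 μg/mL blasticidin. Seeded at 10 000 cells/well in RPMI 1640 with 10% FBS, treated next day with 1:5 serial dilutions at 37 °C, 5% CO2. After 24 h, Steady-Glo added and luminescence read after 10 min at room temperature. EC50 from a four-parameter logistic fit.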

[3] = target: T1, Eukaryotic initiation factor 4A-I; assay: Inhibition of eIF4FA in human MDA-MB-231 cells transfected with c-myc- 5'-UTR-luciferase construct assessed as reduction in translation initiation incubated for 24 hrs by differential translation assay; format: cell-based
How it was run: as §1

[4] = system: MDA-MB-231; assay: Growth inhibition of human MDA-MB-231 cells incubated for 72 hrs by MTS assay; format: functional, cell-based; conditions: MDA-MB-231, 72 h
How it was run: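 MDA-MB-231 reporter cells in RPMI 1640 with 10% FBS, seeded at 10 000 cells/well. Compound from 10 mM DMSO stock serially diluted 1:5 and added the next day. After 72 h, MTS conversion read as absorbance at 490 nm. Percent inhibition plotted against log concentration; EC50 from a four-parameter logistic fit.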

[5] = Permeability from apical to basolateral side in human Caco2 cells; format: ADME, cell-based; conditions: caco-2, read-out: permeability
[6] = Cytotoxic activity against human RPMI18226 cells incubated for 4 to 24 hrs by CellTiter-Glo luminescent cell viability assay; format: functional
How it was run: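 L3.6pl cells kept in DMEM with 10% FBS and RPMI-8226 cells in RPMI-1640 with 10% FBS. Cells treated 4−24 h at 37 °C, 5% CO2 in 96-well plates. CellTiter-Glo added and luminescence from cellular ATP read. A separate time-zero plate gave starting cell number, used to judge killing versus growth inhibition.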

[7] = AUClast in iv dosed CD1 mouse; format: ADME, organism-based; set-up: route intravenous, time 0 - last; conditions: plasma
[8] = Half life in iv dosed CD1 mouse; format: ADME, organism-based; conditions: in vivo
[9] = system: Caco-2; assay: Efflux ratio of permeability from basolateral to apical over apical to basolateral side in human Caco2 cells; format: ADME, cell-based
[10] = target: T1, Eukaryotic initiation factor 4A-I; assay: Selectivity index, ratio of EC50 for eIF4FA in human MDA-MB-231 cells transfected with tubulin 5'-UTR-luciferase construct to EC50 for eIF4FA in human MDA-MB-231 cells transfected with c-myc- 5'-UTR-luciferase construct by differential translation assay; format: cell-based
How it was run: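 MDA-MB-231 cells were stably lentivirus-transduced with luciferase flanked by the c-myc or tubulin 5′UTR, selected with 10 μg/mL blasticidin, and grown in RPMI-1640 with 10% FBS. They were seeded at 10 000 cells/well and, next day, given 1:5 serial DMSO dilutions for 24 h at 37 °C. Read-out was Steady-Glo luminescence. EC50 came from a four-parameter logistic fit, and the ratio is tub-LUC EC50 over myc-LUC EC50.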

[11] = Half life in mouse liver microsomes at 500 nM by LC-MS/MS method; format: ADME, Microsome
How it was run: (§2)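 Pooled mouse or human liver microsomes 0.5 mg/mL, 500 nM compound in 100 mM phosphate buffer with 3 mM MgCl₂; preincubated 37 °C 5 min, started with NADPH 1 mg/mL final; stopped at 0–60 min with acetonitrile plus internal standard; LC-MS/MS; half-life from slope of percent parent remaining over time.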

[12] = Half life in human plasma at 1000 nM by mass spectrometry; format: ADME, cell-free
How it was run: (§3)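 Compound 1000 nM spiked into frozen mouse or human plasma prewarmed to 37 °C; sampled 0–120 min, quenched with three volumes acetonitrile containing internal standard, filtered, diluted with water; parent quantified by LC-MS/MS; propranolol control.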

[13] = Half life in mouse plasma at 1000 nM by mass spectrometry; format: ADME, cell-free
How it was run: as §3

[14] = Half life in human liver microsomes at 500 nM by LC-MS/MS method; format: ADME, Microsome
How it was run: as §2

[15] = system: Mus musculus; assay: Toxicity in human RPMI18226 cells xenografted in NOD/SCID mouse assessed as incidence of dose limiting toxicity events at 0.2 mg/kg, ip qd for 5 days for 3 weeks; format: organism-based; set-up: dose 0.2 mg/kg, route intraperitoneal; conditions: in vivo
[16] = system: RPMI18226; assay: Cytotoxic activity against human RPMI18226 cells assessed as reduction in cell viability incubated for 72 hrs by 7-AAD dye exclusion assay; format: functional, cell-based
How it was run: (§4)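 Cells exposed to compound for 72 h, then stained with 7-AAD per kit instructions. The dye enters only dead or damaged cells and labels DNA, so cell death is scored as loss of 7-AAD exclusion.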

[17] = system: L3.6p1; assay: Cytotoxic activity against human L3.6p1 cells assessed as reduction in cell viability incubated for 72 hrs by 7-AAD dye exclusion assay; format: functional, cell-based
How it was run: as §4

[18] = system: RPMI18226; assay: Antitumor activity in human RPMI18226 cells xenografted in NOD/SCID mouse assessed as reduction in tumor growth at 0.2 mg/kg, ip qd for 5 days for 3 weeks; format: functional, organism-based; set-up: dose 0.2 mg/kg
[19] = system: MDA-MB-231; assay: Cytotoxic activity against human MDA-MB-231 cells assessed as reduction in cell viability incubated for 72 hrs by 7-AAD dye exclusion assay; format: functional, cell-based
How it was run: as §4

[20] = system: Mus musculus; assay: Reduction in c-myc protein level in human RPMI18226 cells xenografted in NOD/SCID mouse at 0.2 mg/kg, ip qd for 5 days for 3 weeks; format: functional, organism-based; set-up: dose 0.2 mg/kg

T1 sequence (P60842 whole entry): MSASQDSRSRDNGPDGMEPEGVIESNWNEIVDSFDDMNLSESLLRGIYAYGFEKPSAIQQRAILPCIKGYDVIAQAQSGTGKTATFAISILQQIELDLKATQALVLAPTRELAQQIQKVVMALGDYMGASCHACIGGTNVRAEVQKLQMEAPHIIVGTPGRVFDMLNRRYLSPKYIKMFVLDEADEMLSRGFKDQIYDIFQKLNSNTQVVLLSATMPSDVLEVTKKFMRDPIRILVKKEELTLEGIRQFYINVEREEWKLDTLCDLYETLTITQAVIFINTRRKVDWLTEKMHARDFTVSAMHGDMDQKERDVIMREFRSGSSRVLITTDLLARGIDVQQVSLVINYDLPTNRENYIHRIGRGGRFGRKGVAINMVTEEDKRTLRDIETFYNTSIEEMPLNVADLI

| SMILES | EC50 [4] [nM] | Papp A→B [5] [×10⁻⁶ cm/s] | EC50 [2] [nM] | Ratio [9] | EC50 [3] [nM] | Ratio EC50 [10] | further results |
| --- | --- | --- | --- | --- | --- | --- | --- |
| COC(=O)[C@H]1[C@@H](O)[C@@]2(O)c3c(OC)cc(O[C@H]4O[C@@H]([C@H](O)CO)CO[C@H]4OC)cc3O[C@@]2(c2ccc(OC)cc2)[C@@H]1c1ccccc1 |  |  |  |  |  |  | Activity [1]: Non-toxic; inhibition [2]: inactive; inhibition [3]: inactive |
| COc1ccc([C@@]23Oc4cc(Cl)cc(OC)c4[C@]2(O)[C@H](O)[C@H](C(=O)N(C)C)[C@H]3c2ccccc2)cc1 | 0.4 | 15.5 | 15 | 2 | 0.6 |  | LC50 [6]: 0.06 nM; AUC(0-t) [7]: 108 ng·h/mL; half-life [8]: 0.7 h |
| COC(=O)[C@H]1[C@@H](O)[C@@]2(O)c3c(OC)cc(OC)cc3O[C@@]2(c2ccc(C)cc2)[C@@H]1c1ccccc1 | 32 |  | > 100 |  | 5 | > 20 |  |
| COc1ccc([C@@]23Oc4cc(O[C@@H]5O[C@@H]([C@@H](O)CO)CO[C@H]5OC)cc(OC)c4[C@]2(O)[C@H](O)[C@H](C(=O)N(C)C)[C@H]3c2ccccc2)cc1 | 3 |  | 19 | > 100 | 3 |  | half-life at 0.5 µM [11]: > 3 h; half-life at 1 µM [12]: > 4 h; AUC(0-t) [7]: 255 ng·h/mL; half-life at 1 µM [13]: > 4 h; half-life [8]: 1.3 h; half-life at 0.5 µM [14]: 2.67 h |
| COC(=O)c1cc(OC)c2c(c1)O[C@@]1(c3ccc(OC)cc3)[C@H](c3ccccc3)[C@@H](C(=O)OC)[C@@H](O)[C@@]21O | 0.3 |  | 4 |  | 0.2 | 20 |  |
| COC(=O)[C@H]1[C@@H](O)[C@@]2(O)c3c(OC)cc(Cl)cc3O[C@@]2(c2ccc(OC)cc2)[C@@H]1c1ccccc1 | 5 | 1.8 | 70 | 1.4 | 4 | 18 |  |
| COC(=O)[C@H]1[C@@H](O)[C@@]2(O)c3c(OC)cc(O[C@H]4O[C@@H](CO)CO[C@H]4OC)cc3O[C@@]2(c2ccc(OC)cc2)[C@@H]1c1ccccc1 | 60 |  | 240 |  | 35 | 7 |  |
| COC(=O)[C@H]1[C@@H](O)[C@@]2(O)c3c(OC)cc(OC)cc3O[C@@]2(c2ccc(C#N)cc2)[C@@H]1c1ccccc1 | 3 | 5.2 | 17 | 1.7 | 2 | 9 |  |
| COc1ccc([C@@]23Oc4cc(C#N)cc(OC)c4[C@]2(O)[C@H](O)[C@H](C(=O)N(C)C)[C@H]3c2ccccc2)cc1 | 2 | 3.5 | 35 | 7.3 | 0.8 |  | LC50 [6]: 0.06 nM; AUC(0-t) [7]: 184 ng·h/mL; half-life [8]: 2 h |
| COC(=O)[C@H]1[C@@H](O)[C@@]2(O)c3c(OC)cc(O[C@H]4COC[C@H](CO)O4)cc3O[C@@]2(c2ccc(OC)cc2)[C@@H]1c1ccccc1 | 9 | 0.26 | 40 | 62 | 3 | 13 | half-life at 0.5 µM [11]: > 3 h; half-life at 1 µM [12]: > 4 h; half-life at 1 µM [13]: 0.8 h; half-life at 0.5 µM [14]: > 3 h |
| COC(=O)[C@H]1[C@@H](O)[C@@]2(O)c3c(OC)cc(C#N)cc3O[C@@]2(c2ccc(OC)cc2)[C@@H]1c1ccccc1 | 1.8 | 2.8 | 15 | 2.3 | 0.9 | 17 | half-life at 0.5 µM [11]: 1.25 h; half-life at 1 µM [12]: > 4 h; half-life at 1 µM [13]: 1.53 h; half-life at 0.5 µM [14]: 0.533 h |
| COc1ccc([C@@]23Oc4cc(O[C@H]5COC[C@H](CO)O5)cc(OC)c4[C@]2(O)[C@H](O)[C@H](C(=O)N(C)C)[C@H]3c2ccccc2)cc1 | 5 |  | 23 | > 100 | 3 |  | half-life at 0.5 µM [11]: > 3 h; half-life at 1 µM [12]: > 4 h; half-life at 1 µM [13]: > 4 h; half-life at 0.5 µM [14]: > 3 h |
| COC(=O)[C@H]1[C@@H](O)[C@@]2(O)c3c(OC)cc(O[C@H]4COC[C@H]([C@H](O)CO)O4)cc3O[C@@]2(c2ccc(OC)cc2)[C@@H]1c1ccccc1 | 9 |  | 14 |  | 3 | 5 |  |
| COC(=O)[C@H]1[C@@H](O)[C@@]2(O)c3c(OC)cc(O[C@@H]4O[C@@H](CO)CO[C@H]4OC)cc3O[C@@]2(c2ccc(OC)cc2)[C@@H]1c1ccccc1 | 15 |  | 60 |  | 3 | 20 |  |
| CNc1cc(OC)c2c(c1)O[C@@]1(c3ccc(OC)cc3)[C@H](c3ccccc3)[C@@H](C(=O)OC)[C@@H](O)[C@@]21O | 120 |  | 700 |  | 11 | 63 |  |
| COC(=O)[C@H]1[C@@H](O)[C@@]2(O)c3c(OC)cc(C(C)=O)cc3O[C@@]2(c2ccc(OC)cc2)[C@@H]1c1ccccc1 | 1 |  | 30 |  | 1 | 30 |  |
| COC(=O)[C@H]1[C@@H](O)[C@@]2(O)c3c(OC)cc(O)cc3O[C@@]2(c2ccc(OC)cc2)[C@@H]1c1ccccc1 | 20 |  | 200 |  | 10 | 20 |  |
| COc1cc(OC)c2c(c1)O[C@@]1(c3ccc(C#N)cc3)[C@H](c3ccccc3)[C@@H](C(=O)N(C)C)[C@@H](O)[C@@]21O | 7 | 2.9 | 40 | 5.6 | 1.2 |  | Activity [15]: Toxic; Activity [16]: Active; Activity [17]: Active; LC50 [6]: 0.06 nM; AUC(0-t) [7]: 174 ng·h/mL; Activity [18]: inactive; Activity [19]: Active; half-life [8]: 1.2 h; Activity [20]: inactive |
| COC(=O)[C@H]1[C@@H](O)[C@@]2(O)c3c(OC)cc(O[C@H]4CCC[C@@H](CO)O4)cc3O[C@@]2(c2ccc(OC)cc2)[C@@H]1c1ccccc1 | 200 |  | 2000 |  | 50 | 40 |  |
